From ChEMBL document CHEMBL1157184, “Hymenoic acid, a novel specific inhibitor of human DNA polymerase lambda from a fungus of Hymenochaetaceae sp” (Bioorg Med Chem, 2008)

Columns and labels:
[1] = compound: C/C(=C\CC[C@H](C)C(=O)O)[C@H]1CC[C@H](C(=O)O)CC1; test: Inhibition of human DNA polymerase lambda at 40 uM using template primer as as substrate
Summary of the method: (§1)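 Kinetics on full-length human pol λ at 0, 20, 40 and 60 μM compound, varying either the template-primer poly(dA)/oligo(dT)12-18 or the nucleotide substrate dTTP. Km and Vmax (pmol/h) came from Lineweaver-Burk plots and Ki from Dixon plots.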

[2] = compound: C/C(=C\CC[C@H](C)C(=O)O)[C@H]1CC[C@H](C(=O)O)CC1; test: Inhibition of human DNA polymerase lambda at 20 uM using nucleotide as substrate; summary of the method: as §1
[3] = compound: C/C(=C\CC[C@H](C)C(=O)O)[C@H]1CC[C@H](C(=O)O)CC1; test: Inhibition of human DNA polymerase lambda at 60 uM using template primer as as substrate; summary of the method: as §1
[4] = compound: C/C(=C\CC[C@H](C)C(=O)O)[C@H]1CC[C@H](C(=O)O)CC1; test: Inhibition of human DNA polymerase lambda at 40 uM using nucleotide as substrate; summary of the method: as §1
[5] = compound: C/C(=C\CC[C@H](C)C(=O)O)[C@H]1CC[C@H](C(=O)O)CC1; test: Inhibition of human DNA polymerase lambda at 20 uM using template primer as substrate; summary of the method: as §1
[6] = compound: C/C(=C\CC[C@H](C)C(=O)O)[C@H]1CC[C@H](C(=O)O)CC1; test: Inhibition of human DNA polymerase lambda at 60 uM using nucleotide as substrate; summary of the method: as §1

B1: DNA polymerase lambda (Homo sapiens), Q9UGP5 (protein)
chain: MDPRGILKAFPKRQKIHADASSKVLAKIPRREEGEEAEEWLSSLRAHVVRTGIGRARAELFEKQIVQHGGQLCPAQGPGVTHIVVDEGMDYERALRLLRLPQLPPGAQLVKSAWLSLCLQERRLVDVAGFSIFIPSRYLDHPQPSKAEQDASIPPGTHEALLQTALSPPPPPTRPVSPPQKAKEAPNTQAQPISDDEASDGEETQVSAADLEALISGHYPTSLEGDCEPSPAPAVLDKWVCAQPSSQKATNHNLHITEKLEVLAKAYSVQGDKWRALGYAKAINALKSFHKPVTSYQEACSIPGIGKRMAEKIIEILESGHLRKLDHISESVPVLELFSNIWGAGTKTAQMWYQQGFRSLEDIRSQASLTTQQAIGLKHYSDFLERMPREEATEIEQTVQKAAQAFNSGLLCVACGSYRRGKATCGDVDVLITHPDGRSHRGIFSRLLDSLRQEGFLTDDLVSQEENGQQQKYLGVCRLPGPGRRHRRLDIIVVPYSEFACALLYFTGSAHFNRSMRALAKTKGMSLSEHALSTAVVRNTHGCKVGPGRVLPTPTEKDVFRLLGLPYREPAERDW
B1 was tested. Which Vmax [1] did it give?
Its Vmax is 48.8 pmol/h.

And the Vmax [2]?
The Vmax was 40 pmol/h.

And the Vmax [3]?
The Vmax was 40.8 pmol/h.

What about the Vmax [4] of the same protein?
Its Vmax is 32.3 pmol/h.

And the Vmax [5]?
The Vmax was 62.5 pmol/h.

And the Vmax [6]?
Its Vmax is 27 pmol/h.
